Data as given in ChEMBL document CHEMBL2086393, “Haloenol pyranones and morpholinones as antineoplastic agents of prostate cancer” (Bioorg Med Chem Lett, 2012).
Active and inactive are the calls of the source. The calls are words filed in the database; no cut-off is given here.

What was measured:
LNCaP [1] = assay: Antineoplastic activity against human LNCAP cells after 72 hrs by MTT assay; format: functional, cell-based
Method in brief: (§1)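 LNCaP and PC-3 human prostate cancer cells were exposed to compound for 24, 48 or 72 h, and growth was read as the change in MTT staining. IC50 was calculated from 3–5 experiments, each run in duplicate on separate cell passages.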

LNCaP [2] = assay: Antineoplastic activity against human LNCAP cells after 48 hrs by MTT assay; format: functional, cell-based; method in brief: as §1
PC-3 [3] = assay: Antineoplastic activity against human PC3 cells after 48 hrs by MTT assay; format: functional, cell-based; details: PC-3, 48 h; method in brief: as §1
PC-3 [4] = assay: Antineoplastic activity against human PC3 cells after 72 hrs by MTT assay; format: functional, cell-based; details: PC-3, 72 h; method in brief: as §1
PC-3 [5] = assay: Antineoplastic activity against human PC3 cells after 24 hrs by MTT assay; format: functional, cell-based; details: PC-3, 24 h; method in brief: as §1
LNCaP [6] = assay: Antineoplastic activity against human LNCAP cells after 24 hrs by MTT assay; format: functional, cell-based; method in brief: as §1
LNCaP [7] = assay: Cell cycle arrest in human LNCAP cells assessed as increase in G1 phase cells at 10 uM after 24 hrs by PI-based flow cytometric analysis relative to control; format: functional
Method in brief: (§2)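 LNCaP cells were treated for 24 h at 5 or 10 μM. Cells were stained with propidium iodide and analysed by flow cytometry for the percentages in G1, S and G2/M phases, compared with control.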

LNCaP [8] = assay: Cytotoxicity against human LNCAP cells assessed as cell death at 5 uM after 72 hrs by phase-contrast microscopic analysis; format: functional, cell-based
Method in brief: (§3)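 LNCaP cells were treated at 5 μM for 72 h. Cells were inspected by eye under phase-contrast microscopy for changes in shape and differentiation, death, and signs of apoptosis or necrosis, compared with a DMSO vehicle control.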

LNCaP [9] = assay: Cell cycle arrest in human LNCAP cells assessed as increase in G1 phase cells at 5 uM after 24 hrs by PI-based flow cytometric analysis relative to control; format: functional; method in brief: as §2
LNCaP [10] = assay: Antineoplastic activity against human LNCAP cells at 5 to 13 uM by MTT assay; format: functional, cell-based; details: TDE = time-dependent effect; method in brief: as §1
LNCaP [11] = assay: Cell cycle arrest in human LNCAP cells assessed as decrease in S phase cells at 10 uM after 24 hrs by PI-based flow cytometric analysis relative to control; format: functional; method in brief: as §2
PC-3 [12] = assay: Antineoplastic activity against human PC3 cells at 14 to 34 uM by MTT assay; format: functional, cell-based; details: TDE = time-dependent effect; method in brief: as §1
LNCaP [13] = assay: Cytotoxicity against human LNCAP cells assessed as change in cell differentiation at 5 uM after 72 hrs by phase-contrast microscopic analysis; format: functional, cell-based; method in brief: as §3
Rattus norvegicus [14] = organism: Rattus norvegicus; assay: Inhibition of iPLA2beta in rat kidney cytosol using arachidonoyl thio-phosphatidylcholine as substrate after 0.5 hrs by spectrophotometry; format: tissue-based
Method in brief: (§4)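 Cytosolic fractions were preincubated with compound at 0–100 μM for 0.5 h. Arachidonoyl thiophosphatidylcholine, a hydrolysable thioester probe of PLA2 activity, was then added to follow enzyme activity.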

LNCaP [15] = assay: Cytotoxicity against human LNCAP cells assessed as change in cell shape at 5 uM after 72 hrs by phase-contrast microscopic analysis; format: functional, cell-based; method in brief: as §3
LNCaP [16] = assay: Cell cycle arrest in human LNCAP cells assessed as decrease in S phase cells at 5 uM after 24 hrs by PI-based flow cytometric analysis relative to control; format: functional; method in brief: as §2
LNCaP [17] = assay: Cell cycle arrest in human LNCAP cells assessed as decrease in G2/M phase cells at 5 uM after 24 hrs by PI-based flow cytometric analysis relative to control; format: functional; method in brief: as §2
LNCaP [18] = assay: Induction of necrosis in human LNCAP cells at 5 uM after 72 hrs by phase-contrast microscopic analysis; format: functional, cell-based; method in brief: as §3
LNCaP [19] = assay: Induction of apoptosis in human LNCAP cells at 5 uM after 72 hrs by phase-contrast microscopic analysis; format: functional, cell-based; method in brief: as §3
Rattus norvegicus [20] = organism: Rattus norvegicus; assay: Inhibition of iPLA2beta in rat kidney cytosol using arachidonoyl thio-phosphatidylcholine as substrate up to 100 uM after 0.5 hrs by spectrophotometry; format: tissue-based; method in brief: as §4

| IC50 (LNCaP [1]) [µM] | IC50 (LNCaP [2]) [µM] | IC50 (PC-3 [3]) [µM] | IC50 (PC-3 [4]) [µM] | IC50 (PC-3 [5]) [µM] | IC50 (LNCaP [6]) [µM] | Compound | Activity (LNCaP [7]) | Activity (LNCaP [8]) | Activity (LNCaP [9]) | Activity (LNCaP [10]) | Activity (LNCaP [11]) | Activity (PC-3 [12]) | Activity (LNCaP [13]) | inhibition (Rattus norvegicus [14]) | Activity (LNCaP [15]) | Activity (LNCaP [16]) | Activity (LNCaP [17]) | Activity (LNCaP [18]) | Activity (LNCaP [19]) | inhibition (Rattus norvegicus [20]) |
| --- | --- | --- | --- | --- | --- | --- | --- | --- | --- | --- | --- | --- | --- | --- | --- | --- | --- | --- | --- | --- |
| 7 | 5 | 15 | 16 | 32 | 9 | O=C1CCC/C(=C\I)O1 |  |  |  |  |  |  |  |  |  |  |  |  |  |  |
| 9 | 5 | 26 | 14 | 34 | 13 | O=C1O/C(=C/Br)CCC1c1cccc2ccccc12 (racemic) [BROMOENOL LACTONE] | Active | inactive | Active | tde | Active | tde | inactive | Dose-dependent effect | inactive | Active | Active |  |  |  |
| 3 | 6 | 6 | 3 | 8 | 6 | C#CCN1C/C(=C\Br)OC(=O)[C@H]1c1ccccc1 | Active |  | Active |  | Active |  |  |  |  | Active | Active | Active | Active | inactive |
| 3 | 4 | 1 | 4 | 4 | 3 | O=C1O/C(=C/Br)CN(Cc2ccccc2)[C@H]1c1ccccc1 |  |  |  |  |  |  |  |  |  |  |  |  |  |  |
|  |  |  |  |  |  | O=C1O/C(=C/Br)CC[C@H]1c1cccc2ccccc12 |  |  |  |  |  |  |  |  |  |  |  |  |  | Active |
| 3 | 3 | 13 | 5 | 15 | 8 | C#CCN1C/C(=C\Br)OC(=O)[C@@H]1c1ccccc1 | Active |  | Active |  | Active |  |  |  |  | Active | Active |  |  | Active |
| 32 | 26 | 57 | 39 | 33 | 41 | C#CCN1C/C(=C\Br)OC(=O)[C@@H]1Cc1ccccc1 |  |  |  |  |  |  |  |  |  |  |  |  |  |  |
| 20 | 23 | 21 | 25 | 21 | 26 | C#CCN1C/C(=C\I)OC(=O)[C@@H]1c1ccccc1 |  |  |  |  |  |  |  |  |  |  |  |  |  |  |
| 4 | 5 | 10 | 6 | 27 | 31 | O=C1O/C(=C/Br)CCC1c1ccccc1 (racemic) | Active | inactive | Active |  | Active |  | inactive | Dose-dependent effect | inactive | Active | Active |  |  |  |
| 5 | 5 | 23 | 14 | 19 | 10 | O=C1CCC/C(=C\Br)O1 |  |  |  |  |  |  |  |  |  |  |  |  |  |  |
| 28 | 29 | 10 | 7 | 13 | 25 | C#CCN1CC(=O)O/C(=C/Br)C1 |  |  |  |  |  |  |  |  |  |  |  |  |  |  |
